From paper PMC3288193 (Clinical Immunology (Orlando, Fla.), 2011) come the findings set out here.

The test system of experiment [1] is purified Class II molecules (DRB1*0101, DRB1*0301, DRB1*0401, DRB1*0701, DRB1*1501). Briefly: Competition-based class II HLA binding assay. On the set-up: species or system human. The conditions noted are these: test peptide 100 μM; average of 5 DRB1 alleles; Fig. 2. The gist of the method: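 Non-biotinylated test peptides (HPLC-purified ≥80%) at 100 μM competed against biotinylated standard peptide (0.1 μM) for purified class II molecules (50 nM), 24 h at 37°C. Complexes were captured on ELISA plates with pan anti-class II L243, then incubated with europium-streptavidin for 1 h at RT, developed 15–20 min, and read by TRF. Triplicates. Percent inhibition per allele was averaged across five alleles.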

For experiment [2], the system named is LN cells of hemophilic FVIII KO E16 mice (H-2b). Briefly: T cell proliferation of LN cells from peptide-immunized E16 mice. Conditions: LN cells stimulated with 2191 in presence of competitor ORG peptides over a range of concentrations, Appendix Fig. 1. Type of experiment: in vivo, mouse.
The subject of experiment [3] is LN cells of HLA-DR4 (DRB1*0401) transgenic mice. Briefly: T cell proliferation of LN cells from peptide-immunized DR4 mice. Type of experiment: in vivo, mouse. Conditions: DR4 mice immunized with mixture of 2231-M1, -M2, -M3, 3 μg each in CFA; Fig. 5C. The gist of the method:
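Mixed peptides (3 μg each in CFA) were injected subcutaneously via hind footpad and tail base. After two weeks, pooled draining inguinal/popliteal LN cells (0.5×10^6/well) were stimulated 48 h with ORG or MOD peptides (0, 1, 3, 10 μg/ml) in RPMI 1640 with 2% FBS and 0.5% hemophilic mouse serum. Cells were pulsed with 1 μCi [3H]-thymidine for 16–20 h and beta-counted. Results are background-subtracted ΔCPM, mean ± SEM of triplicates.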

Consider “2191-M1: modified (MOD) version of 2191-O with one substitution, F2196G (TASSYGTNMFATWSPSKARL)”, for which, in experiment [1], the “effect of modification on average HLA binding versus ORG peptide” value is on record as “only moderately reduced binding”.

Take “2191-O: original (ORG) human FVIII C2 domain epitope cluster peptide, amino acid positions 2191–2210 (TASSYFTNMFATWSPSKARL)”: the “HLA binding, average across HLA alleles (rank among ORG peptides)” value in experiment [1] is “bound strongest”. Further, in experiment [2], the “effect of competitor ORG peptides on 2191-O-specific proliferation” value was “not affected by the presence of competitor ORG peptides”.

On to “2231-M1: modified (MOD) version of 2231-O with F2234G mutation (QVDGQKTMKVTGVTTQGVKSL)”, for which, in experiment [1], the “effect of modification on average HLA binding versus ORG peptide” value is “lower HLA binding”. Also, the “de novo immunogenicity of MOD peptides (T cell proliferation)” value in experiment [3] is given as “significantly lower”.
